From ChEMBL document CHEMBL3259819, “Antimicrobial peptides from skin secretions of Hypsiboas pulchellus (Anura: Hylidae)” (J Nat Prod, 2014)
Converted amounts (≈) assume the structure as drawn. Where a SMILES comes first, the peptide text is derived from it.

Legend:
Pseudomonas aeruginosa = test: Antimicrobial activity against Pseudomonas aeruginosa; assay type: functional
Staphylococcus aureus [1] = test: Antimicrobial activity against Staphylococcus aureus; assay type: functional
Escherichia coli [2] = test: Antimicrobial activity against Escherichia coli; assay type: functional
Bacillus subtilis = test: Antimicrobial activity against Bacillus subtilis; assay type: functional
Enterococcus faecalis = test: Antimicrobial activity against Enterococcus faecalis; assay type: functional
[3] = Toxicity in erythrocytes (unknown origin) assessed as hemolytic activity; assay type: cell-based, Erythrocyte; conditions: read-out: HD50 (the source's name)
In short: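 Human erythrocytes from heparinised blood, spun 3000 rpm for 10 min after three saline washes, used at 0.4% (v/v) in isotonic saline. Equal volumes incubated with increasing concentrations (0.4 to 4.4 mg/mL for extracts) for 60 min at 37 °C. Cells spun at 3000 rpm for 5 min and supernatant A405 read. Lysis by 1% Triton X-100 served as 100%.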

[4] = Therapeutic index, ratio of hemolytic activity in human erythrocytes assessed as lowest concentration required for hemolysis to MIC for Escherichia coli; assay type: cell-based; conditions: read-out: TI
In short: (§1)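 TI is the lowest hemolytic concentration divided by the MIC, calculated per peptide and strain. LHC is the lowest peptide concentration giving 100% hemolysis of human erythrocytes (60 min, 37 °C). Where 100% hemolysis was not reached at 320 μM, 640 μM was used. MICs came from microtiter broth dilution against E. coli ATCC 25922 or S. aureus ATCC 25929.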

[5] = Hemolytic activity in human erythrocytes at 320 uM after 60 mins; assay type: ADME, cell-based, Erythrocyte; conditions: read-out: Activity
In short: (§2)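 Human erythrocytes came from heparinized blood, were washed three times in saline and pelleted, then suspended at 0.4% (v/v) in isotonic saline. 1 mL cells was mixed with 1 mL peptide dilution and held 60 min at 37 °C. After centrifugation, supernatant absorbance was read at 405 nm, with lysis by 1% Triton X-100 set as 100%.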

Escherichia coli [6] = test: Antimicrobial activity against Escherichia coli ATCC 25922 after 18 to 24 hrs by microtitre dilution method; assay type: functional
In short: (§3)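 Modified microtiter broth dilution (Hancock method for AMPs). Strains were activated 24 h at 37 °C in Mueller-Hinton broth, and the inoculum was set to 5 × 10^7 cfu/mL. Tests ran in diluted MHB for 18 to 24 h at 37 °C. Peptides were solubilised in water with 10% acetic acid; the top assay concentration was 1280 μg/mL. MIC is the lowest concentration inhibiting growth.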

Staphylococcus aureus [7] = test: Antimicrobial activity against Staphylococcus aureus ATCC 25929 after 18 to 24 hrs by microtitre dilution method; assay type: functional; in short: as §3
[8] = Therapeutic index, ratio of hemolytic activity in human erythrocytes assessed as lowest concentration required for hemolysis to MIC for Staphylococcus aureus; assay type: cell-based; conditions: read-out: TI; in short: as §1
[9] = Hemolytic activity in human erythrocytes assessed as lowest concentration required to hemolysis after 60 mins; assay type: ADME, cell-based; conditions: erythrocyte, 1 h; in short: as §2
[10] = Hemolytic activity in human erythrocytes at 20 uM after 60 mins; assay type: ADME, cell-based, Erythrocyte; conditions: read-out: Activity; in short: as §2

Row | MIC (Pseudomonas aeruginosa) | MIC (Staphylococcus aureus [1]) | MIC (Escherichia coli [2]) | MIC (Bacillus subtilis) | MIC (Enterococcus faecalis) | MIC (Escherichia coli [6]) | MIC (Staphylococcus aureus [7]) | Compound | HC50 [3] | selectivity ratio [4] | hemolysis at 1 h, 320 µM [5] | selectivity ratio [8] | MHC [9] | hemolysis at 1 h, 20 µM [10]
1 | 64 µM (≈ 119 µg/mL) | 8 µM (≈ 14.9 µg/mL) | 32 µM (≈ 59.7 µg/mL) | 8 µM (≈ 14.9 µg/mL) | 16 µM (≈ 29.8 µg/mL) |  |  | CC[C@H](C)[C@H](N)C(=O)N[C@@H](Cc1ccccc1)C(=O)NCC(=O)N[C@@H](C)C(=O)N[C@H](C(=O)N[C@@H](CC(C)C)C(=O)N1CCC[C@H]1C(=O)N[C@@H](CC(C)C)C(=O)N[C@@H](C)C(=O)N[C@@H](CC(C)C)C(=O)NCC(=O)N[C@@H](C)C(=O)N[C@@H](CC(C)C)C(=O)N[C@@H](CCCCN)C(=O)N[C@@H](CC(N)=O)C(=O)N[C@@H](CC(C)C)C(=O)N[C@H](C(=O)N[C@@H](CCCCN)C(=O)O)[C@@H](C)CC)[C@@H](C)CC (H-IFGAILPLALGALKNLIK-OH) | 18 µM |  |  |  |  | 
2 |  |  |  |  |  | 33 µM (≈ 63.9 µg/mL) | 66 µM (≈ 128 µg/mL) | CC(C)C[C@H](NC(=O)[C@H](CO)NC(=O)[C@@H]1CCCN1C(=O)[C@H](CO)NC(=O)[C@H](CC(C)C)NC(=O)[C@@H](N)CCCCN)C(=O)NCC(=O)N1CCC[C@H]1C(=O)N[C@H](C(=O)N[C@@H](CO)C(=O)N[C@@H](CCCCN)C(=O)NCC(=O)N[C@@H](CCCCN)C(=O)N[C@@H](CC(C)C)C(=O)N[C@@H](CC(C)C)C(=O)N[C@@H](C)C(=O)NCC(=O)N[C@@H](CCC(N)=O)C(=O)N[C@@H](CCCNC(=N)N)C(N)=O)C(C)C (H-KLSPSLGPVSKGKLLAGQR-NH2) |  | 9.7 | 100% | 4.9 | 320 µM | 
3 |  |  |  |  |  | 17 µM (≈ 32.2 µg/mL) | 17 µM (≈ 32.2 µg/mL) | CC(C)C[C@H](NC(=O)CNC(=O)[C@H](C)NC(=O)[C@H](CC(C)C)NC(=O)[C@H](CC(C)C)NC(=O)[C@@H](NC(=O)[C@H](CCCCN)NC(=O)[C@H](CC(C)C)NC(=O)[C@H](CC(C)C)NC(=O)[C@H](C)NC(=O)[C@@H]1CCCN1C(=O)[C@H](CC(C)C)NC(=O)[C@H](C)NC(=O)[C@@H](NC(=O)CNC(=O)[C@H](CC(C)C)NC(=O)[C@@H](N)CCCNC(=N)N)[C@@H](C)O)[C@@H](C)O)C(=O)N[C@@H](CC(N)=O)C(=O)NCC(N)=O (H-RLGTALPALLKTLLAGLNG-NH2) |  | 1.5 |  | 1.5 | 25 µM | > 90%
4 |  |  |  |  |  | 16 µM (≈ 31.5 µg/mL) | 8 µM (≈ 15.8 µg/mL) | CC(C)C[C@H](NC(=O)[C@H](CC(C)C)NC(=O)[C@@H](NC(=O)[C@@H]1CCCN1C(=O)[C@H](CCCCN)NC(=O)[C@@H](N)[C@@H](C)O)[C@@H](C)O)C(=O)NCC(=O)N[C@@H](CC(C)C)C(=O)N1CCC[C@H]1C(=O)N[C@@H](CC(C)C)C(=O)NCC(=O)N[C@@H](C)C(=O)NCC(=O)N1CCC[C@H]1C(=O)N[C@@H](C)C(=O)N[C@@H](C)C(=O)NCC(=O)N1CCC[C@H]1C(=O)NCC(=O)N[C@@H](CCCCN)C(=O)N[C@@H](CCCNC(=N)N)C(N)=O (H-TKPTLLGLPLGAGPAAGPGKR-NH2) |  | 40 | ≤ 12% | 80 | 640 µM | 

Further lines, the compound ahead of its results:

Row | Compound | MIC (Pseudomonas aeruginosa) | MIC (Staphylococcus aureus [1]) | MIC (Escherichia coli [2]) | MIC (Bacillus subtilis) | MIC (Enterococcus faecalis) | MIC (Escherichia coli [6]) | MIC (Staphylococcus aureus [7]) | HC50 [3] | selectivity ratio [4] | hemolysis at 1 h, 320 µM [5] | selectivity ratio [8] | MHC [9] | hemolysis at 1 h, 20 µM [10]
5 | CC(C)C[C@H](NC(=O)[C@H](C)NC(=O)[C@@H](NC(=O)[C@H](CCCCN)NC(=O)CNC(=O)[C@@H](NC(=O)[C@@H](NC(=O)[C@H](CCCCN)NC(=O)CNC(=O)[C@H](CC(C)C)NC(=O)[C@H](CO)NC(=O)[C@H](CCCCN)NC(=O)[C@H](CC(C)C)NC(=O)[C@H](CCCCN)NC(=O)[C@H](CC(=O)O)NC(=O)[C@H](CC(C)C)NC(=O)[C@H](Cc1c[nH]c2ccccc12)NC(=O)[C@H](C)N)C(C)C)C(C)C)C(C)C)C(=O)NCC(=O)N[C@H](C(=O)N[C@@H](C)C(=O)N[C@@H](CCC(N)=O)C(=O)N[C@@H](CC(N)=O)C(=O)N[C@@H](Cc1ccc(O)cc1)C(=O)N[C@@H](CC(C)C)C(=O)N[C@@H](CC(N)=O)C(=O)N1CCC[C@H]1C(=O)N[C@@H](CCC(N)=O)C(=O)N[C@@H](CCC(N)=O)C(=O)O)C(C)C (H-AWLDKLKSLGKVVGKVALGVAQNYLNPQQ-OH) | 10 µM (≈ 31.4 µg/mL) | 20 µM (≈ 62.8 µg/mL) | 5 µM (≈ 15.7 µg/mL) |  |  |  |  |  |  |  |  |  | 
6 | CC[C@H](C)[C@H](NC(=O)CN)C(=O)N[C@@H](CC(C)C)C(=O)N[C@@H](CC(=O)O)C(=O)N[C@@H](C)C(=O)N[C@H](C(=O)N[C@@H](CCCCN)C(=O)N[C@@H](C)C(=O)N[C@H](C(=O)N[C@@H](C)C(=O)N[C@@H](CCCCN)C(=O)N[C@@H](C)C(=O)N[C@@H](C)C(=O)NCC(=O)O)[C@@H](C)CC)[C@@H](C)CC (H-GILDAIKAIAKAAG-OH) | 64 µM (≈ 83.9 µg/mL) | 8 µM (≈ 10.5 µg/mL) | 32 µM (≈ 42 µg/mL) |  |  |  |  |  |  |  |  |  | 
